An excerpt weighted towards active compounds, which were near 3.8% of everything screened.
SIRT5 block = blocks human SIRT5 desuccinylation of peptide | Purified SirT5, succinyl-peptide AMC, trypsin-coupled fluorescence | AID 652115 | inhibition, % at 15 µM | hit rate 1.1% among 330,000; in the data active = inhibition above about 15%; inconclusive = no clear call, values can overlap the other calls
Target sequence (Q9NXA8 whole entry, looked up): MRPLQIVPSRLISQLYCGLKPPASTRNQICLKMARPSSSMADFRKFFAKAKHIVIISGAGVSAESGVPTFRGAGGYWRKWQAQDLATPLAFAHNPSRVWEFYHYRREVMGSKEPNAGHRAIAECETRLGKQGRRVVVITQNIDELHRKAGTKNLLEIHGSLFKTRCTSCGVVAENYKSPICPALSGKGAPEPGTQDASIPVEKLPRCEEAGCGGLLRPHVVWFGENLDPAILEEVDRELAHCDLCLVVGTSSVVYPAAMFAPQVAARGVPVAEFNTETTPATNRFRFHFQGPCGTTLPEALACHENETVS
FN deposit inh = fibronectin deposition inhibition; inhibition, % at 12.6 µM; AH1F fibroblasts, Alexa488-fibronectin deposition fluorescence, overnight; AID 743247; hit rate 0.086% among 350,000;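 active = mean inhibition across replicates of 30% or more, regardless of how many single replicates reach that level; inconclusive = mean under 30% yet at least half of replicates reach 30%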;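 note: positive control wells lacked labelled fibronectin entirely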
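material = AH1F fibroblast monolayer depositing Alexa488-labelled fibronectin into matrix | amount = 10000 AH1F cells/well | buffer or medium = DMEM plus 2% serum, read in PBS | incubation = 1 h cell adhesion before compound, then overnight fibronectin incubation | detection = fluorescence at 485 nm excitation, 525 nm emission | evaluation = percent inhibition as loss of matrix-bound fibronectin fluorescence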
ARNT TACC3 PPI = ARNT/TACC3 interaction disruption; Q9Y6A5; AlphaScreen His-ARNT PAS-B/GST-TACC3 binding, luminescence; TACC3 fragment carries E629A point mutation; inhibition, % at 9.99 µM; hit rate 0.66% among 390,000;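 active = mean inhibition of replicates at least 50% and at least half of replicates each reaching 50%; inconclusive = half or more replicates reach 50% but mean below 50%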;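 note: 0% = complete ARNT plus TACC3 wells and 100% = ARNT alone without TACC3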
FGF22 binding = FGF22 (human) thermal shift binding; activity (Tm shift, normalised), % at 9.99 µM; recombinant FGF22 thermal shift, SYPRO orange fluorescence; percent of sucrose octasulfate shift, DMSO zero; hit rate 1.5% among 340,000; Q9HCT0;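 active = mean Tm shift, scaled 0 neutral to 100 positive control, at about 1.3% or above, every replicate too, limit read from the data; inconclusive = no clear call, values can overlap the other calls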
Target sequence (Q9HCT0 whole entry, looked up): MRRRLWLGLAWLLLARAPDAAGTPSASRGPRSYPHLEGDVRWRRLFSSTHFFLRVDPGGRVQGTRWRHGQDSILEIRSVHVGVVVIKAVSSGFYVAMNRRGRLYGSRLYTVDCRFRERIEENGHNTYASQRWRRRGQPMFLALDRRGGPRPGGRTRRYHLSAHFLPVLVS
DENV2 CPE = protects cells from dengue virus 2 cytopathic effect; hit rate 1.7% among 350,000; DENV2-infected cells, cytopathic effect rescue, plate reader; CPE inhibition, % at 9.99 µM; AID 651640; in the data active = CPE inhibition above about 20%, passing the limit was not always enough; inconclusive = no clear call, values can overlap the other calls; tested in BHK-21 cells;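 note: 0% = median of neutral control wells and 100% = median of positive control wells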
Xi reactivation = activators of X-chromosome reactivation in mouse fibroblasts; XiGFP mouse fibroblasts, % GFP-positive cells imaging, 3 d; cells co-treated with 5-aza-dC sensitizer; scaled so ellipticine positive control = 100%; activation, % at 7.58 µM; hit rate 0.055% among 360,000;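 active = mean normalized replicate activation at least 10% and every replicate at or above 10%; inconclusive = only one of the two criteria met; inactive = mean below 10% and not all replicates reach 10%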;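 note: 0% = median of on-plate neutral control wells and 100% = ellipticine 6 µM median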
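Assay system: SV40-immortalized XiGFP fibroblast cells, line 68-5-11; buffer or medium: DMEM plus 5-aza-dC sensitizer; compound: one concentration, pinned; timing: compounds 3 days, fix/stain 15 min at room temperature; benchmarks: positive control ellipticine, 6 µM final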
The depositor's hits bear a star; ? = inconclusive; nt = no result given; ! = a repeat was not active.

SMILES	SIRT5 block	FN deposit inh	ARNT TACC3 PPI	FGF22 binding	DENV2 CPE	Xi reactivation
CCC(C)Sc1cccc(-c2nc3ccc(C)cn3c2NC2CCCCC2)c1 (configuration not stated)	nt	-17	-16	0	60*!	0
CC(C)NC(=O)N1[C@H](CO)[C@H](c2ccccc2)C12CN(C(=O)c1ccccn1)C2	-1	-7	nt	0	1	0
COC(=O)c1ccc2nc(-c3ccc(C)cc3)c(Cc3cccc(F)c3)n2c1	-3	-13	nt	0	8	0
O=C(C[C@H]1C=C[C@@H](NC(=O)C2CC2)[C@H](CO)O1)NCCCN1CCOCC1	4	nt	0	0	-3	0
C[C@@H]1CN([C@@H](C)CO)C(=O)Cc2cc(NC(=O)CCC(F)(F)F)ccc2O[C@H]1CN(C)S(=O)(=O)c1ccccc1	-2	nt	-5	0	-2	-1
C[C@@H]1CN([C@H](C)CO)C(=O)c2cc(NS(=O)(=O)c3cccs3)ccc2O[C@H]1CN(C)C(=O)Nc1cccc2ccccc12	6	1	-6	0	-2	-1
C[C@H](CO)N1C[C@H](C)[C@@H](CN(C)S(=O)(=O)c2cn(C)cn2)Oc2c(NC(=O)Cc3ccccc3)cccc2C1=O	nt	-6	nt	nt	nt	0
Cc1ccc(C(=O)OCn2ncc(Cl)c(Cl)c2=O)cc1	nt	17*	-6	nt	nt	nt
CC12CCC(=O)N1C(C(=O)Nc1cccc(S(=O)(=O)N3CCCCCC3)c1)CS2 (configuration not stated)	-1	-3	30	nt	-9	0
CC(C)=NNc1nc2c(c(=O)[nH]c(=O)n2C)n1CCc1ccccc1	37*	-3	nt	0	5	0
O[C@@H]1CN(Cc2cccs2)[C@@H](c2ccccc2)C[C@H]1n1cc(-c2ccc(F)cc2)nn1	3	17	nt	0	51*	0
C[C@H]1CN([C@@H](C)CO)S(=O)(=O)c2ccc(-c3cccc(C(=O)N(C)C)c3)cc2O[C@@H]1CN(C)Cc1ccc2c(c1)OCO2	15*	nt	1	0	1	0
CN1CCN(C(c2cccnc2)c2ccc3cccnc3c2O)CC1 (configuration not stated)	nt	nt	68*	nt	nt	nt
Cc1cccn2cc(-c3cc4ccccc4oc3=O)nc12	-2	6	-4	43*	5	0
O=C(c1ccc(-c2cc(O)c3ncccc3c2)cc1)N1CCNCC1	-1	-15	66*	0	nt	0
O=C(C[C@H]1C[C@@H]2c3cc(NC(=O)Nc4ccc(C(F)(F)F)cc4)ccc3O[C@@H]2[C@@H](CO)O1)NCc1ccccn1	0	-40	4	0	2	0
O=C(c1cc([N+](=O)[O-])ccc1N1CCOCC1)N1CCOCC1	2	-1	nt	43*	-4	0
CCN1CCN(c2nc(-c3ccccn3)nc3ccccc23)CC1	nt	-1	46*	nt	nt	nt
COc1ccc(C(CNc2ncnc3sc(C)c(C)c23)N(C)C)cc1 (configuration not stated)	3	1	3	0	0	0
O=C(NC(C(=O)N/N=C/c1cc([N+](=O)[O-])ccc1O)c1n[nH]c(=O)c2ccccc12)c1ccccc1 (configuration not stated)	5	-23	68*	0	0	0
COc1ccc(S(=O)(=O)N(C)C[C@@H]2Oc3ncc(C#CCN(C)C)cc3C(=O)N([C@H](C)CO)C[C@@H]2C)cc1	21*	-10	-4	0	8	0
OC[C@@H]1[C@@H](c2ccccc2)C2(CN(Cc3ccccn3)C2)N1CCC(F)(F)F	nt	-4	nt	nt	nt	0
C[C@@H]1CN([C@H](C)CO)C(=O)c2cc(C#CCc3ccccc3)cnc2O[C@@H]1CN(C)C(=O)Cc1cccnc1	2	nt	10	1	6	0
CC(=O)NS(=O)(=O)c1ccc(N2C(=O)c3ccccc3C2=O)cc1	15*	-9	-3	0	1	0
CCc1c(-c2ccccc2)ncn1Cc1cccc(-c2ccccc2)c1	nt	-1	nt	42	1	0
SMILES	SIRT5 block	FN deposit inh	ARNT TACC3 PPI	FGF22 binding	DENV2 CPE	Xi reactivation
C[C@@H]1CN([C@@H](C)CO)C(=O)c2cc(-c3ccccc3)cnc2O[C@H]1CN(C)C(=O)c1cccc(F)c1	nt	-25	nt	nt	nt	-1
CCN(CC)C(=O)C1CCCN(c2ccccc2[N+](=O)[O-])C1 (configuration not stated)	-6	nt	-5	43*	-3	0
Cc1ccccc1CNC(=O)c1ccccc1NS(C)(=O)=O	27*	6	20	0	4	0
Cc1c(C(=O)NC(=S)Nc2ccc(N3CCOCC3)cc2)cccc1[N+](=O)[O-]	0	-10	-3	43*	-8	0
C/C=C/c1ccc([C@H]2[C@@H](CO)N(C(=O)c3cnccn3)C23CN(C(=O)C2CCC2)C3)cc1	nt	-1	nt	0	-11	0
CC(C)CN(C(=O)COC(=O)c1cccc2ccccc12)c1c(N)n(Cc2ccccc2)c(=O)[nH]c1=O	-1	nt	2	0	-4	-1
C/C=C/c1ccc([C@H]2[C@H](CO)N(C(=O)NCCC)[C@H]2CNC(=O)C2CC2)cc1	nt	nt	2	nt	3	0
CCSC1=NC(C)(C)C=C(/C=C/c2ccc(Cl)cc2Cl)N1	nt	nt	45*	nt	nt	nt
CC(=O)N1[C@@H](CO)[C@@H](c2ccccc2)C12CN(Cc1nccs1)C2	0	nt	nt	0	4	0
O=C(CSc1n[nH]c(=O)[nH]c1=O)NC1CC1	-2	7	-5	44*	-4	0
CN(C)Cc1cc(C(C)(C)c2ccccc2)ccc1O	nt	-2	6	43*	10	0
COc1cccc(C(=O)Nc2ccc3c(c2)OC[C@@H](C)N(C(C)=O)C[C@@H](C)[C@@H](OC)CN(C)C3=O)c1	-14	-2	0	0	-4	0
C[C@@H]1CN([C@@H](C)CO)C(=O)CCCn2nncc2CO[C@H]1CN(C)Cc1ccc(Cl)c(Cl)c1	16*!	-4	8	0	-2	0
C[C@@H]1CCCCO[C@@H](CN(C)Cc2ccc3c(c2)OCO3)[C@H](C)CN([C@H](C)CO)C(=O)c2cc(NC(=O)c3ccncc3)ccc2O1	2	9	-3	0	6	0
CN1C(=O)c2cc(NC(=O)NC3CCCC3)ccc2OC[C@@H]2O[C@H](CC(=O)NCC3CC3)CC[C@H]21	-3	1	0	0	0	0
COCCCNC(=S)NC1CC2CCC(C1)N2Cc1ccccc1 (configuration not stated)	-3	-7	-1	43*	nt	0
